Reference: ChEMBL document CHEMBL3108713, “Identification of ML251, a Potent Inhibitor of T. brucei and T. cruzi Phosphofructokinase” (ACS Med Chem Lett, 2014)

What was measured:
[1] = target: T1, ATP-dependent 6-phosphofructokinase (Trypanosoma brucei) (UniProt O15648); test: Inhibition of Trypanosoma brucei PFK-mediated ADP production using ATP/fructose-6-phosphate as substrate at 57 uM by luciferase based luminescence assay
T1 sequence (whole entry): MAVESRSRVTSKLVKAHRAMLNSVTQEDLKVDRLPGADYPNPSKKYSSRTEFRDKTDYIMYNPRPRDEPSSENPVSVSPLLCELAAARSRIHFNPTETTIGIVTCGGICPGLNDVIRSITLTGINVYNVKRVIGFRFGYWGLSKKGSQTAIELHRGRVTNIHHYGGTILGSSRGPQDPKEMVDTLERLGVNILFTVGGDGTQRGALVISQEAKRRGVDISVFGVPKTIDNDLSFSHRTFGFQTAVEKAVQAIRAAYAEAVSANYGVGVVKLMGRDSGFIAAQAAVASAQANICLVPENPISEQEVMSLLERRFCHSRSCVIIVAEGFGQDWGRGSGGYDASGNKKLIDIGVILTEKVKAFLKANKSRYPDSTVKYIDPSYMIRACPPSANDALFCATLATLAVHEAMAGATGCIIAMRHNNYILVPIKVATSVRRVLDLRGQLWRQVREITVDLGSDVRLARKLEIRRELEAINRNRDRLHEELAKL
Procedure, shortened: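 Recombinant T. brucei PFK; ADP formed by the enzyme is converted to a luminescent signal by a modified luciferase ADP-Glo detection, read at end point.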

[2] = target: T2, ATP-dependent 6-phosphofructokinase (Trypanosoma cruzi) (UniProt Q4E657); test: Inhibition of Trypanosoma cruzi PFK at 57 uM
T2 sequence (whole entry): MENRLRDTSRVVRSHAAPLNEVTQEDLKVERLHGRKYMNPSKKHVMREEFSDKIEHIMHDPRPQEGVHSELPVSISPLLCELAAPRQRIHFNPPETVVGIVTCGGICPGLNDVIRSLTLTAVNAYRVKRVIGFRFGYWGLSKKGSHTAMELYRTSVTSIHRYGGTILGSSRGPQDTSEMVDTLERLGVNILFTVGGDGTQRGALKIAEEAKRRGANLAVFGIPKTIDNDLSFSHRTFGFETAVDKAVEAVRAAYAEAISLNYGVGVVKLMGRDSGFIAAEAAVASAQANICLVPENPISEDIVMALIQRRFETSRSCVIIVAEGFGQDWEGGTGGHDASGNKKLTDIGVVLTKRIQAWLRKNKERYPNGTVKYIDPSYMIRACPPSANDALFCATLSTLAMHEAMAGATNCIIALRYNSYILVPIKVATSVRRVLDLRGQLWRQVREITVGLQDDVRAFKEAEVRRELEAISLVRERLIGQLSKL
Procedure, shortened: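 PFK activity is measured by coupling ADP production to ADP-Glo luciferase luminescence at end point. Percent inhibition is recorded at 57 μM, the highest concentration of the dose series, with at least 3 separate experiments averaged.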

[3] = target: T3, ATP-dependent 6-phosphofructokinase (Trypanosoma cruzi, UniProt Q4E657); test: Inhibition of Trypanosoma cruzi PFK
T3 sequence (Q4E657 whole entry): T2 sequence (whole entry)

[4] = target: T4, ATP-dependent 6-phosphofructokinase (Trypanosoma brucei, UniProt O15648); test: Inhibition of Trypanosoma brucei PFK-mediated ADP production using ATP/fructose-6-phosphate as substrate by luciferase based luminescence assay
T4 sequence (O15648 whole entry): T1 sequence (whole entry)
Procedure, shortened: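 Recombinant enzyme; ADP formed by PFK detected with modified luciferase (ADP-Glo) luminescent end-point in 1536-well format.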

## O=C(Cc1ccc(Cl)c(Cl)c1)Nc1ccc(S(=O)(=O)Nc2cc[nH]n2)cc1
[1]
  inhibition: > 80%
[2]
  inhibition: > 80%
[3]
  IC50: 0.73 µM
[4]
  IC50: 0.52 µM

## O=C(Cc1ccc(Cl)c(Cl)c1)Nc1ccc(S(=O)(=O)Nc2ccccc2)cc1
[1]
  inhibition: > 80%
[2]
  inhibition: > 80%
[3]
  IC50: 16.3 µM
[4]
  IC50: 16.3 µM

## Cc1cc(NC(=O)c2ccc(NC(=O)Cc3ccc(Cl)c(Cl)c3)cc2)no1
[3]
  IC50: > 57 µM
[4]
  IC50: > 57 µM

## O=C(Cc1ccc(Cl)c(Cl)c1)Nc1ccc(S(=O)(=O)Nc2cncnc2)cc1
[1]
  inhibition: > 80%
[2]
  inhibition: > 80%
[3]
  IC50: 0.73 µM
[4]
  IC50: 0.82 µM

## COc1ccc(CC(=O)Nc2ccc(S(=O)(=O)Nc3cc(C)on3)cc2)cc1OC
[3]
  IC50: > 57 µM
[4]
  IC50: > 57 µM

## Cc1cc(NS(=O)(=O)c2ccc(NC(=O)Cc3ccc(Cl)c(C(F)(F)F)c3)cc2)no1
[1]
  inhibition: > 80%
[2]
  inhibition: > 80%
[3]
  IC50: 0.92 µM
[4]
  IC50: 0.68 µM

## Cc1cc(NS(=O)(=O)C2CCN(C(=O)Cc3ccc(Cl)c(Cl)c3)CC2)no1
[1]
  inhibition: > 80%
[2]
  inhibition: > 80%
[3]
  IC50: 13 µM
[4]
  IC50: 33 µM

## Cc1cc(NS(=O)(=O)c2ccc(NC(=O)Cc3ccc(Cl)cc3)cc2)no1
[1]
  inhibition: > 80%
[2]
  inhibition: > 80%
[3]
  IC50: 1.46 µM
[4]
  IC50: 1.83 µM

## Cc1cc(NS(=O)(=O)c2ccc(NC(=O)Cc3ccc(Cl)c(Cl)c3)cc2)n(C)n1
[1]
  inhibition: > 80%
[2]
  inhibition: > 80%
[3]
  IC50: 1.16 µM
[4]
  IC50: 2.31 µM

## Cc1cc(NS(=O)(=O)c2ccc(NCCc3ccc(Cl)c(Cl)c3)cc2)no1
[1]
  inhibition: > 80%
[2]
  inhibition: > 80%
[3]
  IC50: 16.3 µM
[4]
  IC50: 6 µM

## Cc1cc(NS(=O)(=O)CCNC(=O)Cc2ccc(Cl)c(Cl)c2)no1
[1]
  inhibition: > 80%
[2]
  inhibition: > 80%
[3]
  IC50: 16.3 µM
[4]
  IC50: 32.6 µM

## CCOC(=O)c1cccc(NS(=O)(=O)c2ccc(NC(=O)Cc3ccc(Cl)c(Cl)c3)cc2)c1
[3]
  IC50: > 57 µM
[4]
  IC50: > 57 µM

## Cc1cc(NS(=O)(=O)c2ccc(NC(=O)Cc3ccc(F)c(Cl)c3)cc2)no1
[1]
  inhibition: > 80%
[2]
  inhibition: > 80%
[3]
  IC50: 0.46 µM
[4]
  IC50: 0.73 µM

## Cc1cc(NS(=O)(=O)c2ccc(NS(=O)(=O)Cc3ccc(Cl)c(Cl)c3)cc2)no1
[1]
  inhibition: > 80%
[3]
  IC50: > 57 µM
[4]
  IC50: 37 µM

## O=C(Cc1ccc(Cl)c(Cl)c1)Nc1ccc(S(=O)(=O)Nc2nccs2)cc1
[1]
  inhibition: > 80%
[2]
  inhibition: > 80%
[3]
  IC50: 0.041 µM
[4]
  IC50: 0.079 µM

## Cc1cc(NS(=O)(=O)c2ccc(NC(=O)Cc3ccc(Cl)cc3Cl)cc2)no1
[1]
  inhibition: > 80%
[2]
  inhibition: > 80%
[3]
  IC50: 14.6 µM
[4]
  IC50: 4.61 µM

## O=C(Cc1ccc(F)c(Cl)c1)Nc1ccc(S(=O)(=O)Nc2nccs2)cc1
[1]
  inhibition: > 80%
[2]
  inhibition: > 80%
[3]
  IC50: 0.12 µM
[4]
  IC50: 0.024 µM

## Cc1ccc(C(=O)Nc2ccc(S(=O)(=O)O)c3cc(S(=O)(=O)O)cc(S(=O)(=O)O)c23)cc1NC(=O)c1cccc(NC(=O)Nc2cccc(C(=O)Nc3cc(C(=O)Nc4ccc(S(=O)(=O)O)c5cc(S(=O)(=O)O)cc(S(=O)(=O)O)c45)ccc3C)c2)c1 [SURAMIN]
[4]
  IC50: 3 µM

## O=C(Cc1ccc(Cl)c(Cl)c1)Nc1ccc(S(=O)(=O)O)cc1
[1]
  inhibition: > 80%
[2]
  inhibition: > 80%
[3]
  IC50: 0.46 µM
[4]
  IC50: 0.65 µM

## Cc1cc(NS(=O)(=O)c2ccc(NC(=O)C(C)(C)c3ccc(Cl)c(Cl)c3)cc2)no1
[1]
  inhibition: > 80%
[2]
  inhibition: > 80%
[3]
  IC50: 36.5 µM
[4]
  IC50: 36.6 µM

## Cc1cc(NS(=O)(=O)Cc2ccc(NC(=O)Cc3ccc(Cl)c(Cl)c3)cc2)no1
[1]
  inhibition: > 80%
[2]
  inhibition: > 80%
[3]
  IC50: 3.26 µM
[4]
  IC50: 2.59 µM

## Cc1cc(NS(=O)(=O)c2ccc(C(=O)NCc3ccc(Cl)c(Cl)c3)cc2)no1
[1]
  inhibition: > 80%
[2]
  inhibition: > 80%
[3]
  IC50: 2.91 µM
[4]
  IC50: 5.16 µM

## Cc1cc(NS(=O)(=O)c2ccc(NC(=O)Cc3ccc(C)c(F)c3)cc2)no1
[1]
  inhibition: > 80%
[2]
  inhibition: > 80%
[3]
  IC50: 4.6 µM
[4]
  IC50: 5.8 µM

## O=C(Cc1ccc(Cl)c(Cl)c1)Nc1ccc(S(=O)(=O)Nc2cccc(C(=O)O)c2)cc1
[1]
  inhibition: > 80%
[2]
  inhibition: > 80%
[3]
  IC50: 0.58 µM
[4]
  IC50: 0.26 µM

## Cc1cc(NS(=O)(=O)c2ccc(NC(=O)c3ccc(Cl)c(Cl)c3)cc2)no1
[1]
  inhibition: > 80%
[2]
  inhibition: > 80%
[3]
  IC50: 20.6 µM
[4]
  IC50: 14.6 µM

## Cc1cc(NS(=O)(=O)c2cccc(NC(=O)Cc3ccc(Cl)c(Cl)c3)c2)no1
[1]
  inhibition: > 80%
[2]
  inhibition: > 80%
[3]
  IC50: 16.3 µM
[4]
  IC50: 16.3 µM

## O=C(Cc1ccc(Cl)c(Cl)c1)Nc1ccc(S(=O)(=O)Nc2nncs2)cc1
[1]
  inhibition: > 80%
[2]
  inhibition: > 80%
[3]
  IC50: 0.052 µM
[4]
  IC50: 0.112 µM

## O=C(Cc1ccc(Cl)c(Cl)c1)Nc1ccc(S(=O)(=O)Nc2cccc(O)c2)cc1
[1]
  inhibition: > 80%
[2]
  inhibition: > 80%
[3]
  IC50: 1.63 µM
[4]
  IC50: 1.46 µM

## Cc1cc(NS(=O)(=O)c2ccc(NC(=O)Cc3cccc(Cl)c3)cc2)no1
[1]
  inhibition: > 80%
[2]
  inhibition: > 80%
[3]
  IC50: 2.59 µM
[4]
  IC50: 7.3 µM

## Cc1cc(NS(=O)(=O)c2ccc(NC(=O)Cc3ccccc3)cc2)no1
[1]
  inhibition: > 80%
[2]
  inhibition: > 80%
[3]
  IC50: 20.6 µM
[4]
  IC50: 36.6 µM

## O=C(Cc1ccc(Cl)c(Cl)c1)Nc1ccc(S(=O)(=O)Nc2ccc(C(=O)O)cc2)cc1
[1]
  inhibition: > 80%
[2]
  inhibition: > 80%
[3]
  IC50: 0.29 µM
[4]
  IC50: 0.16 µM

## Cc1cc(NS(=O)(=O)c2ccc(NC(=O)Cc3ccc(C)c(C)c3)cc2)no1
[1]
  inhibition: > 80%
[2]
  inhibition: > 80%
[3]
  IC50: 6.5 µM
[4]
  IC50: 18.3 µM

## CN(C)c1cccc(NS(=O)(=O)c2ccc(NC(=O)Cc3ccc(Cl)c(Cl)c3)cc2)c1
[1]
  inhibition: > 80%
[2]
  inhibition: > 80%
[3]
  IC50: 11.6 µM
[4]
  IC50: 5.8 µM

## Cc1cc(NS(=O)(=O)c2ccc(NC(=O)Cc3ccc(Cl)c(F)c3)cc2)no1
[1]
  inhibition: > 80%
[2]
  inhibition: > 80%
[3]
  IC50: 0.65 µM
[4]
  IC50: 0.7 µM

## Cc1cc(NS(=O)(=O)c2ccc(NC(=O)CCc3ccc(Cl)c(Cl)c3)cc2)no1
[1]
  inhibition: > 80%
[2]
  inhibition: > 80%
[3]
  IC50: 6.51 µM
[4]
  IC50: 5.17 µM

## Cc1cc(NS(=O)(=O)c2ccc(NC(=O)Cc3ccc4ccccc4c3)cc2)no1
[1]
  inhibition: > 80%
[2]
  inhibition: > 80%
[3]
  IC50: 1.83 µM
[4]
  IC50: 6.51 µM

## Cc1cc(NS(=O)(=O)c2ccc(N(C)C(=O)Cc3ccc(Cl)c(Cl)c3)cc2)no1
[1]
  inhibition: > 80%
[2]
  inhibition: > 80%
[3]
  IC50: 1.3 µM
[4]
  IC50: 6.51 µM

## COc1ccc(CC(=O)Nc2ccc(S(=O)(=O)Nc3cc(C)on3)cc2)cc1C
[2]
  inhibition: > 80%
[3]
  IC50: 20.6 µM
[4]
  IC50: > 57 µM

## Cc1cc(N(C)S(=O)(=O)c2ccc(NC(=O)Cc3ccc(Cl)c(Cl)c3)cc2)no1
[1]
  inhibition: > 80%
[2]
  inhibition: > 80%
[3]
  IC50: 2.06 µM
[4]
  IC50: 2.91 µM

## Cc1cc(NC(=O)c2csc(NC(=O)Cc3ccc(Cl)c(Cl)c3)n2)no1
[3]
  IC50: > 57 µM
[4]
  IC50: > 57 µM
